Calls of active or inactive are those of the source. The rule behind the calls is not given here.
What was measured:
[1] = Antiproliferative activity against human PC3 cells after 96 hrs by MTT assay; type: functional; details: PC-3, 96 h
Outline: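 PC-3 cells grown in RPMI1640 with 10% heat-inactivated FBS; seeded 2×10³ cells/well, 24 h at 37°C, 5% CO₂, then compound at various concentrations for 96 h. MTT (2 mg/mL) added for 4 h, formazan dissolved in DMSO, absorbance 570 nm. GI₅₀ from inhibition ratios versus untreated cells; three independent experiments, mean reported.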

[2] = biological target: T1, Serine/threonine-protein kinase pim-1 (Homo sapiens, UniProt P11309); assay: Inhibition of Pim1 kinase (unknown origin) using substrate S3 after 50 mins by HTRF assay
Target sequence in this assay (P11309 whole entry): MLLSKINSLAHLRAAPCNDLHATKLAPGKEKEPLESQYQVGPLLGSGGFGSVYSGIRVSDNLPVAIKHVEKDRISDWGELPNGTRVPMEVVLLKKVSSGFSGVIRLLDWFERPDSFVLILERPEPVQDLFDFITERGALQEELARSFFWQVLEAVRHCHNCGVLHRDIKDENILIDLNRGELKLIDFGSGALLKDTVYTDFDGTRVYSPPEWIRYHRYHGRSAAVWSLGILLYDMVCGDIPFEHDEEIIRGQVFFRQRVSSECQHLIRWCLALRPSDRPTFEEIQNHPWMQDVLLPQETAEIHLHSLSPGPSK

[3] = biological target: T1, Serine/threonine-protein kinase pim-1; assay: Inhibition of Pim1 kinase in human PC3 cells assessed as decrease in BAD phosphorylation level at 8 to 16 uM after 24 hrs by Western blot analysis; type: cell-based; details: PC-3
Target sequence in this assay (P11309 whole entry, looked up): as the sequence (P11309 whole entry) above

[4] = biological target: T1, Serine/threonine-protein kinase pim-1; assay: Inhibition of Pim1 kinase in human PC3 cells assessed as increase in p21 level at 8 to 16 uM after 24 hrs by Western blot analysis; type: cell-based; details: PC-3
Target sequence in this assay (P11309 whole entry, looked up): as the sequence (P11309 whole entry) above

[5] = biological target: T1, Serine/threonine-protein kinase pim-1; assay: Inhibition of Pim1 kinase in human PC3 cells assessed as increase in p27 level at 8 to 16 uM after 24 hrs by Western blot analysis; type: cell-based; details: PC-3
Target sequence in this assay (P11309 whole entry, looked up): as the sequence (P11309 whole entry) above

PC-3 = assay: Induction of ERK phosphorylation in human PC3 cells at 8 to 16 uM after 24 hrs by Western blot analysis; type: cell-based
[6] = Cell cycle arrest in human PC3 cells assessed as cell accumulation at sub-G1 phase at 8 uM after 48 hrs by Propidium Iodide staining based flow cytometric analysis (reference value: 2.5%); type: functional; details: PC-3
Outline: (§1)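 PC-3 cells in six-well plates treated 0, 8, 12 or 16 μM for 24 or 48 h. Floating and adherent cells pooled, PBS-washed, fixed in ice-cold 70% ethanol at -20°C overnight, treated with 1 mg/mL RNase at 37°C for 30 min, stained with PI at 50 μg/mL final. DNA content read by flow cytometry, excitation 488 nm, emission 625 nm.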

[7] = Cell cycle arrest in human PC3 cells assessed as cell accumulation at G0/G1 phase at 8 uM after 48 hrs by Propidium Iodide staining based flow cytometric analysis (reference value: 57.9%); type: functional; details: PC-3; outline: as §1
[8] = Cell cycle arrest in human PC3 cells assessed as cell accumulation at G2/M phase at 8 uM after 48 hrs by Propidium Iodide staining based flow cytometric analysis (reference value: 32.4%); type: functional; details: PC-3; outline: as §1
[9] = Cell cycle arrest in human PC3 cells assessed as cell accumulation at sub-G1 phase at 12 uM after 48 hrs by Propidium Iodide staining based flow cytometric analysis (reference value: 2.5%); type: functional; details: PC-3; outline: as §1
[10] = Cell cycle arrest in human PC3 cells assessed as cell accumulation at G0/G1 phase at 12 uM after 48 hrs by Propidium Iodide staining based flow cytometric analysis (reference value: 57.9%); type: functional; details: PC-3; outline: as §1
[11] = Cell cycle arrest in human PC3 cells assessed as cell accumulation at G2/M phase at 12 uM after 48 hrs by Propidium Iodide staining based flow cytometric analysis (reference value: 32.4%); type: functional; details: PC-3; outline: as §1
[12] = Cell cycle arrest in human PC3 cells assessed as cell accumulation at sub-G1 phase at 16 uM after 48 hrs by Propidium Iodide staining based flow cytometric analysis (reference value: 2.5%); type: functional; details: PC-3; outline: as §1
[13] = Cell cycle arrest in human PC3 cells assessed as cell accumulation at G0/G1 phase at 16 uM after 48 hrs by Propidium Iodide staining based flow cytometric analysis (reference value: 57.9%); type: functional; details: PC-3; outline: as §1
[14] = Cell cycle arrest in human PC3 cells assessed as cell accumulation at G2/M phase at 16 uM after 48 hrs by Propidium Iodide staining based flow cytometric analysis (reference value: 32.4%); type: functional; details: PC-3; outline: as §1
[15] = Cell cycle arrest in human PC3 cells assessed as cell accumulation at sub-G1 phase at 8 uM after 24 hrs by Propidium Iodide staining based flow cytometric analysis (reference value: 1.7%); type: functional; details: PC-3; outline: as §1
[16] = Cell cycle arrest in human PC3 cells assessed as cell accumulation at G0/G1 phase at 8 uM after 24 hrs by Propidium Iodide staining based flow cytometric analysis (reference value: 57.1%); type: functional; details: PC-3; outline: as §1
[17] = Cell cycle arrest in human PC3 cells assessed as cell accumulation at G2/M phase at 8 uM after 24 hrs by Propidium Iodide staining based flow cytometric analysis (reference value: 32%); type: functional; details: PC-3; outline: as §1
[18] = Cell cycle arrest in human PC3 cells assessed as cell accumulation at sub-G1 phase at 12 uM after 24 hrs by Propidium Iodide staining based flow cytometric analysis (reference value: 1.7%); type: functional; details: PC-3; outline: as §1
[19] = Cell cycle arrest in human PC3 cells assessed as cell accumulation at G0/G1 phase at 12 uM after 24 hrs by Propidium Iodide staining based flow cytometric analysis (reference value: 57.1%); type: functional; details: PC-3; outline: as §1
[20] = Cell cycle arrest in human PC3 cells assessed as cell accumulation at G2/M phase at 12 uM after 24 hrs by Propidium Iodide staining based flow cytometric analysis (reference value: 32%); type: functional; details: PC-3; outline: as §1
[21] = Cell cycle arrest in human PC3 cells assessed as cell accumulation at sub-G1 phase at 16 uM after 24 hrs by Propidium Iodide staining based flow cytometric analysis (reference value: 1.7%); type: functional; details: PC-3; outline: as §1
[22] = Cell cycle arrest in human PC3 cells assessed as cell accumulation at G0/G1 phase at 16 uM after 24 hrs by Propidium Iodide staining based flow cytometric analysis (reference value: 57.1%); type: functional; details: PC-3; outline: as §1
[23] = Cell cycle arrest in human PC3 cells assessed as cell accumulation at G2/M phase at 16 uM after 24 hrs by Propidium Iodide staining based flow cytometric analysis (reference value: 32%); type: functional; details: PC-3; outline: as §1
[24] = biological target: T1, Serine/threonine-protein kinase pim-1; assay: Inhibition of Pim1 kinase in human PC3 cells assessed as decrease in c-Myc level at 8 to 16 uM after 24 hrs by Western blot analysis; type: cell-based; details: PC-3
Target sequence in this assay (P11309 whole entry, looked up): as the sequence (P11309 whole entry) above

[25] = biological target: T1, Serine/threonine-protein kinase pim-1; assay: Inhibition of Pim1 kinase in human PC3 cells assessed as decrease in 4E-BP1 phosphorylation level at 8 to 16 uM after 24 hrs by Western blot analysis; type: cell-based; details: PC-3
Target sequence in this assay (P11309 whole entry, looked up): as the sequence (P11309 whole entry) above

SMILES: Oc1cccc2ccc(Oc3ccccn3)nc12
- GI50 [1]: > 30 µM

SMILES: COc1ccc(Cl)c2ccc(Nc3ccccn3)nc12
- GI50 [1]: 29.2 µM

SMILES: c1ccc(Nc2ccc3ccccc3n2)nc1
- IC50 [2]: > 10 µM
- GI50 [1]: > 30 µM

SMILES: Oc1ccc(Br)c2ccc(Sc3ccccn3)nc12
- GI50 [1]: 10.2 µM

SMILES: Cc1ccnc(Nc2ccc3ccccc3n2)c1
- GI50 [1]: 26.7 µM

SMILES: Cc1ccnc(Nc2ccc3c(Cl)ccc(O)c3n2)c1
- GI50 [1]: 10.2 µM

SMILES: Oc1ccc(Cl)c2ccc(Sc3ccccn3)nc12
- GI50 [1]: 10.2 µM

SMILES: COc1ccc(Cl)c2ccc(Nc3cc(Cl)ccn3)nc12
- GI50 [1]: > 30 µM

SMILES: Oc1ccc(Br)c2ccc(Oc3ccccn3)nc12
- GI50 [1]: > 30 µM

SMILES: Clc1ccnc(Nc2ccc3ccccc3n2)c1
- GI50 [1]: > 30 µM

SMILES: Oc1cccc2ccc(Nc3ccccn3)nc12
- GI50 [1]: 2.6 µM

SMILES: Oc1ccc(Cl)c2ccc(Nc3cc(Cl)ccn3)nc12
- GI50 [1]: 25.5 µM

SMILES: Cc1ccnc(Nc2ccc3cccc(O)c3n2)c1
- GI50 [1]: 5.84 µM

SMILES: Oc1cccc2ccc(Sc3ccccn3)nc12
- IC50 [2]: > 10 µM
- GI50 [1]: 20.9 µM

SMILES: COc1ccc(Cl)c2ccc(Nc3cc(C)ccn3)nc12
- GI50 [1]: > 30 µM

SMILES: COc1cccc2ccc(Nc3ccccn3)nc12
- GI50 [1]: 7.47 µM

SMILES: Oc1cccc2ccc(Nc3cc(Cl)ccn3)nc12
- GI50 [1]: 2.81 µM

SMILES: COc1cccc2ccc(Nc3cc(Cl)ccn3)nc12
- GI50 [1]: 11.8 µM

SMILES: Oc1ccc(Cl)c2ccc(Nc3ccccn3)nc12
- inhibition [3]: Dose-dependent effect
- inhibition [4]: Dose-dependent effect
- inhibition [5]: Dose-dependent effect
- IC50 [2]: 0.75 µM
- Activity (PC-3): Active
- Activity [6]: 13.1%
- Activity [7]: 52.9%
- Activity [8]: 25%
- GI50 [1]: 1.29 µM
- Activity [9]: 27.7%
- Activity [10]: 44.4%
- Activity [11]: 20%
- Activity [12]: 52.6%
- Activity [13]: 31%
- Activity [14]: 11%
- Activity [15]: 2.9%
- Activity [16]: 65.2%
- Activity [17]: 19.3%
- Activity [18]: 10.4%
- Activity [19]: 64.5%
- Activity [20]: 17.3%
- Activity [21]: 31.5%
- Activity [22]: 48.1%
- Activity [23]: 13.9%
- Activity [24]: Dose-dependent effect
- inhibition [25]: Dose-dependent effect

SMILES: CN1CCC(CNc2ccc3ncc(-c4cccc(OC(F)(F)F)c4)n3n2)CC1 [SGI-1776]
- GI50 [1]: 4.86 µM

SMILES: Oc1ccc(Cl)c2ccc(Oc3ccccn3)nc12
- GI50 [1]: > 30 µM

SMILES: COc1cccc2ccc(Nc3cc(C)ccn3)nc12
- GI50 [1]: 3.82 µM

Source: ChEMBL document CHEMBL3774379, “Synthesis and biological evaluation of quinoline derivatives as potential anti-prostate cancer agents and Pim-1 kinase inhibitors” (Bioorg Med Chem, 2016)
